Test results: ChEMBL document CHEMBL3407428, “Synthesis, in vitro and in vivo antitumor activity of scopoletin-cinnamic acid hybrids” (Eur J Med Chem, 2015)

Assays:
MCF7 = test: Cytotoxicity against human MCF7 cells assessed as growth inhibition at 10^-5 M after 72 hrs by MTT assay relative to control; format: functional; conditions: MCF7, 72 h, read-out: GI
[1] = Cytotoxicity against human HCT116 cells assessed as growth inhibition after 72 hrs by MTT assay; format: functional, cell-based; conditions: HCT-116, 72 h
Procedure, shortened: (§1)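 MTT viability assay. Cells were seeded at 5000 per well, incubated overnight, then exposed to compound at a range of concentrations for 72 h. MTT was added from a 5 mg/mL stock for 4 h, and absorbance was read at 570 nm. IC50 (50% viability inhibition) was calculated by the logit method. Each concentration was run at least three times.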

A549 [2] = test: Cytotoxicity against human A549 cells assessed as growth inhibition after 72 hrs by MTT assay; format: functional, cell-based; conditions: A549, 72 h; procedure, shortened: as §1
A549 [3] = test: Cytotoxicity against human A549 cells assessed as growth inhibition at 10^-5 M after 72 hrs by MTT assay relative to control; format: functional; conditions: A549, 72 h, read-out: GI
HeLa = test: Cytotoxicity against human HeLa cells assessed as growth inhibition at 10^-5 M after 72 hrs by MTT assay relative to control; format: functional; conditions: read-out: GI
MDA-MB-231 [4] = test: Cytotoxicity against human MDA-MB-231 cells assessed as growth inhibition at 10^-5 M after 72 hrs by MTT assay relative to control; format: functional; conditions: MDA-MB-231, 72 h, read-out: GI
[5] = Cytotoxicity against human HCT116 cells assessed as growth inhibition at 10^-5 M after 72 hrs by MTT assay relative to control; format: functional; conditions: HCT-116, 72 h, read-out: GI
MDA-MB-231 [6] = test: Cytotoxicity against human MDA-MB-231 cells assessed as growth inhibition after 72 hrs by MTT assay; format: functional, cell-based; conditions: MDA-MB-231, 72 h; procedure, shortened: as §1
[7] = tested on: Lewis lung carcinoma cell line; test: Antitumor activity against mouse LLC cells allografted in C57BL/6 mouse assessed as tumor growth inhibition at 2.5 mg/kg, ip administered for 14 days measured on day 15 relative to control; format: functional; conditions: route intraperitoneal, read-out: TGI
Procedure, shortened: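 Female C57BL/6 mice (18–22 g) given 3 × 10^6 Lewis lung cancer cells subcutaneously in the right flank; dosing began 7 to 21 days after inoculation. Mice were randomized into groups of 10. Treatment was intraperitoneal daily for 14 days at 2.5, 5 or 10 mg/kg, with a saline control group. Tumors were excised and weighed when the mice were killed after 14 days.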

Mus musculus = test: Toxicity in C57BL/6 mouse allografted with mouse LLC cells assessed as decrease in body weight at 2.5 mg/kg, ip administered for 14 days measured during compound dosing; format: organism-based; set-up: dose 2.5 mg/kg, route intraperitoneal; conditions: in vivo, 336 h
Procedure, shortened: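 LLC-bearing female C57BL/6 mice (18–22 g; 3 × 10^6 cells s.c., right flank) were randomized into groups of 10 and dosed i.p. daily for 14 days, with a saline control. Body weight was recorded every day from the first treatment.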

Structure (SMILES): COc1ccc(/C=C/C(=O)Nc2cc3cc(OC)c(O)cc3oc2=O)cc1
- inhibition of growth at 10 µM (MCF7): 44.8%
- IC50 [1]: 0.505 µM
- IC50 (A549 [2]): 0.649 µM
- inhibition of growth at 10 µM (A549 [3]): 88.6%
- inhibition of growth at 10 µM (HeLa): 60.9%
- inhibition of growth at 10 µM (MDA-MB-231 [4]): 61.4%
- inhibition of growth at 10 µM [5]: 75.7%
- IC50 (MDA-MB-231 [6]): 0.578 µM

Structure (SMILES): COc1cc2ccc(=O)oc2cc1OC(=O)/C=C/c1cc(OC)c(OC)c(OC)c1
- inhibition of growth at 10 µM (MCF7): 18%
- inhibition of growth at 10 µM (A549 [3]): 20.6%
- inhibition of growth at 10 µM (HeLa): 0.93%
- inhibition of growth at 10 µM (MDA-MB-231 [4]): 11.8%
- inhibition of growth at 10 µM [5]: 18.9%

Structure (SMILES): COc1cc2cc(NC(=O)/C=C/c3cc(OC)c(OC)c(OC)c3)c(=O)oc2cc1O
- inhibition of growth at 10 µM (MCF7): 18.3%
- inhibition of growth at 10 µM (A549 [3]): 4.87%
- inhibition of growth at 10 µM (HeLa): 9.45%
- inhibition of growth at 10 µM (MDA-MB-231 [4]): 12.9%
- inhibition of growth at 10 µM [5]: 7.11%

Structure (SMILES): COc1cc2cc(NC(=O)/C=C/c3ccc(C(F)(F)F)cc3)c(=O)oc2cc1O
- inhibition of growth at 10 µM (MCF7): 12.6%
- inhibition of growth at 10 µM (A549 [3]): 26.4%
- inhibition of growth at 10 µM (HeLa): 19%
- inhibition of growth at 10 µM (MDA-MB-231 [4]): 24.6%
- inhibition of growth at 10 µM [5]: 17%

Structure (SMILES): COc1cccc2c1C(=O)c1c(O)c3c(c(O)c1C2=O)C[C@@](O)(C(=O)CO)C[C@@H]3O[C@H]1C[C@H](N)[C@H](O)[C@H](C)O1 [DOXORUBICIN]
- inhibition in vivo at 2.5 mg/kg [7]: 52.5%
- Activity (Mus musculus): Toxic
- inhibition of growth at 10 µM (MCF7): 84.9%
- IC50 [1]: 0.477 µM
- IC50 (A549 [2]): 1.28 µM
- inhibition of growth at 10 µM (A549 [3]): 92%
- inhibition of growth at 10 µM (HeLa): 82%
- inhibition of growth at 10 µM (MDA-MB-231 [4]): 89.3%
- inhibition of growth at 10 µM [5]: 79%
- IC50 (MDA-MB-231 [6]): 1.55 µM

Structure (SMILES): COc1cc2cc(NC(=O)/C=C/c3ccc(F)cc3)c(=O)oc2cc1O
- inhibition of growth at 10 µM (MCF7): 58.4%
- IC50 [1]: 5.54 µM
- IC50 (A549 [2]): 0.612 µM
- inhibition of growth at 10 µM (A549 [3]): 85.6%
- inhibition of growth at 10 µM (HeLa): 67.1%
- inhibition of growth at 10 µM (MDA-MB-231 [4]): 69.2%
- inhibition of growth at 10 µM [5]: 54.2%
- IC50 (MDA-MB-231 [6]): 2.35 µM

Structure (SMILES): COc1cc2ccc(=O)oc2cc1OC(=O)/C=C/c1ccc(Cl)cc1
- inhibition of growth at 10 µM (MCF7): 22.8%
- inhibition of growth at 10 µM (A549 [3]): 2.73%
- inhibition of growth at 10 µM (HeLa): 22.4%
- inhibition of growth at 10 µM (MDA-MB-231 [4]): 20.3%
- inhibition of growth at 10 µM [5]: 21.1%

Structure (SMILES): COc1cc2cc(NC(=O)/C=C/c3ccccc3)c(=O)oc2cc1O
- inhibition of growth at 10 µM (MCF7): 6.06%
- IC50 [1]: 1.15 µM
- IC50 (A549 [2]): 2.18 µM
- inhibition of growth at 10 µM (A549 [3]): 65.7%
- inhibition of growth at 10 µM (HeLa): 58.3%
- inhibition of growth at 10 µM (MDA-MB-231 [4]): 44.5%
- inhibition of growth at 10 µM [5]: 60.3%
- IC50 (MDA-MB-231 [6]): 0.369 µM
